According to ChEMBL document CHEMBL1130427, “Phenylimidazolidin-2-one derivatives as selective 5-HT3 receptor antagonists and refinement of the pharmacophore model for 5-HT3 receptor binding” (J Med Chem, 1997):
Calls of active or inactive are those of the source.

Assays:
[1] = biological target: T1, Serotonin 3 (5-HT3) receptor (Rattus norvegicus) (UniProt P35563+Q9JJ16); test: Inhibition of the Bezold Jarisch reflex evoked by 30 ug/Kg of 5-HT; Weak activity.; type: functional
[2] = biological target: T2, Serotonin 3 (5-HT3) receptor (Rattus norvegicus, UniProt P35563+Q9JJ16); test: In vitro affinity for 5-hydroxytryptamine 3 (5-HT3) receptor by displacement of [3H]BRL-43694 from rat entorhinal cortex
T2 sequence (P35563 whole entry): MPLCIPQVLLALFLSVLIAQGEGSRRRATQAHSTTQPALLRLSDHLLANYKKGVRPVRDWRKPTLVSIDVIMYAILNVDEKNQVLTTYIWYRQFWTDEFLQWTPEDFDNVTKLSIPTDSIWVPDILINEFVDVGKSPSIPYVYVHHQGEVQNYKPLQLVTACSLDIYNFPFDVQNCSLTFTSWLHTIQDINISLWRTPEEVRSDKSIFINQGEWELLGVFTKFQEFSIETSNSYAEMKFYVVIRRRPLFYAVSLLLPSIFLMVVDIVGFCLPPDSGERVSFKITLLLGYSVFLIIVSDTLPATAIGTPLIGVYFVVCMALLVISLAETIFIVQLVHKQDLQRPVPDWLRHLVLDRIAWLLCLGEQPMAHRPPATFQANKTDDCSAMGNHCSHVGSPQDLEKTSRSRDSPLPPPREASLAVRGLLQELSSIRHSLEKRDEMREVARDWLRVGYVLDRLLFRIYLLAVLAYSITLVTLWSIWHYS
T2 sequence (Q9JJ16 whole entry): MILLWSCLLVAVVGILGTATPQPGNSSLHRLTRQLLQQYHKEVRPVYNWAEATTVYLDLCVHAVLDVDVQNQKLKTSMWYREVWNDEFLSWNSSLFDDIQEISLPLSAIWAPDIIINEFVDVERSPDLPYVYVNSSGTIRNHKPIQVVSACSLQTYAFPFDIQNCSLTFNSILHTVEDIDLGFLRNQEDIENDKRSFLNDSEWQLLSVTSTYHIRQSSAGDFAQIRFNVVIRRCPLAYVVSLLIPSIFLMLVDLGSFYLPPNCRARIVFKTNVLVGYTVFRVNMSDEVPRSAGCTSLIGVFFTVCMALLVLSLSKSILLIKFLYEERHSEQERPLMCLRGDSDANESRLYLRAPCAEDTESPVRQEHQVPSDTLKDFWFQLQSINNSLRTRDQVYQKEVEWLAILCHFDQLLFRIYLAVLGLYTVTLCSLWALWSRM
Procedure, shortened: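 Each displacement curve has 10 concentrations in triplicate; Ki averaged from at least three curves (±SEM) using the Ligand program.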

[3] = biological target: T3, 5-hydroxytryptamine receptor 3A (Rattus norvegicus) (UniProt P35563); test: Antagonist activity (100 ug/kg) for the Bezold Jarisch reflex evoked by 30 (ug/Kg) of 5-hydroxytryptamine 3 receptor in ethylurethane anesthetized rats i.v.; type: functional
T3 sequence (whole entry): T2 sequence (P35563 whole entry)

[4] = biological target: T1, Serotonin 3 (5-HT3) receptor (Rattus norvegicus); test: Antagonist activity ([…]) for the Bezold Jarisch reflex evoked by 30 ug/Kg of 5-HT in ethylurethane anesthetized rats (i.v.); type: functional
[5] = biological target: T1, Serotonin 3 (5-HT3) receptor (Rattus norvegicus); test: (§1) Inhibition of the Bezold Jarisch reflex evoked by 30 ug/Kg of 5-HT.; type: functional
Procedure, shortened: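 Rats anesthetized with ethylurethane, 1.25 g/kg ip. Bezold–Jarisch reflex evoked by 5-HT 30 μg/kg iv. The rapid, transient fall in heart rate was quantified without and with antagonist.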

Rattus norvegicus = test: Antagonist activity (100 ug/kg) for the Bezold Jarisch reflex evoked by 30(ug/Kg) of 5-HT receptor in ethylurethane anesthetized rats i.v.; type: functional
[6] = biological target: T1, Serotonin 3 (5-HT3) receptor (Rattus norvegicus); test: as §1; type: functional; remark: listed apart in the source

O=C1N(c2ccc(Cl)cc2)CCN1C1CN2CCC1CC2 (centres undefined) was tested, and the ID50 [1] was “Partially active”, the Ki [2] was 210 nM and the inhibition [3] was 8%.

For CCn1cnc(CN2CCN(c3ccccc3)C2=O)c1C, the ID50 [1] was “Partially active”, the Ki [2] was 85 nM and the inhibition [4] was 21%.

Molecule COc1cccc(N2CCN(Cc3nc[nH]c3C)C2=O)c1 has an ID50 [5] of 0.0154 mg/kg, a Ki [2] of 3.6 nM and an inhibition [4] of 92%.

With CSc1cccc(N2CCN(C3CN4CCC3CC4)C2=O)c1 (centres undefined) the ID50 [1] was “Partially active”, the Ki [2] was 6 nM and the inhibition [4] was 28%.

O=C1N(c2cccc(Cl)c2)CCN1C1CN2CCC1CC2 (centres undefined) showed a Ki [2] of 2 nM, an Inhibition (Rattus norvegicus) of 60% and an ID50 [6] of 0.0799 mg/kg.

CN1[C@@H]2CC[C@H]1C[C@@H](OC(=O)c1c[nH]c3ccccc13)C2 gave an ID50 [5] of 0.001 mg/kg.

Cc1[nH]cnc1CN1CCN(c2cccc(F)c2)C1=O was tested, and the ID50 [5] was 0.0176 mg/kg, the Ki [2] was 3.7 nM and the inhibition [4] was 84%.

For CN1C2CCC1CC(N1CCN(c3cccc(Cl)c3)C1=O)C2 (stereo in doubt; 33) [listing 1 of 2 here], the Ki [2] was 25 nM.

With COc1ccc(Cl)cc1N1CCN(C2CN3CCC2CC3)C1=O (centres undefined) the ID50 [1] was “Partially active”, the Ki [2] was 40 nM and the inhibition [4] was 11%.

For CN1C2CCC1CC(N1CCN(c3cccc(Cl)c3)C1=O)C2 (stereo in doubt; 33) [listing 2 of 2 here], the ID50 [1] was “Partially active” and the inhibition [4] was 27%.

CN1C2CCCC1CC(N1CCN(c3cccc(Cl)c3)C1=O)C2 (stereo in doubt; 38) [listing 1 of 2 here] was tested, and the Ki [2] was 360 nM.

CN1C2CCCC1CC(N1CCN(c3ccccc3)C1=O)C2 (centres undefined) was tested, and the ID50 [1] was “Partially active”, the Ki [2] was 190 nM and the inhibition [4] was 22%.

Cc1[nH]cnc1CN1CCN(c2cccc(Cl)c2)C1=O gave an ID50 [5] of 0.00526 mg/kg, a Ki [2] of 0.5 nM and an inhibition [4] of 87%.

In the case of CN1C2CCC1CC(NC(=O)N1CC(C)(C)c3ccccc31)C2 (centres undefined), the ID50 [5] is reported as 0.00089 mg/kg, the Ki [2] is reported as 0.26 nM and the inhibition [4] is reported as 90.5%.

CSc1cccc(N2CCN(Cc3nc[nH]c3C)C2=O)c1 showed an ID50 [5] of 0.0286 mg/kg, a Ki [2] of 1.6 nM and an inhibition [4] of 88%.

In the case of COc1ccc(Cl)cc1N1CCN(C2CC3CCCC(C2)N3C)C1=O (centres undefined), the ID50 [1] is reported as “Partially active”, the Ki [2] is reported as over 10000 nM and the inhibition [4] is reported as 5%.

Cc1[nH]cnc1CN1CCN(c2cc(Cl)cc(Cl)c2)C1=O showed an ID50 [5] of 0.0022 mg/kg, a Ki [2] of 0.038 nM and an inhibition [4] of 93%.

Cc1nc[nH]c1CN1CCN(c2cccc([N+](=O)[O-])c2)C1=O gave a Ki [2] of 6.6 nM.

Cc1[nH]cnc1CN1CCN(c2cccc(Br)c2)C1=O was tested, and the ID50 [5] was 0.0065 mg/kg, the Ki [2] was 0.62 nM and the inhibition [4] was 89%.

In the case of O=C1N(c2cc(Cl)cc(Cl)c2)CCN1C1CN2CCC1CC2 (centres undefined), the ID50 [5] is reported as 0.0206 mg/kg, the Ki [2] is reported as 1 nM and the inhibition [4] is reported as 76%.

In the case of CN1C2CCCC1CC(N1CCN(c3cccc(Cl)c3)C1=O)C2 (stereo in doubt; 37) [listing 1 of 2 here], the Ki [2] is reported as 250 nM.

For O=C1N(c2ccccc2)CCN1C1CN2CCC1CC2 (centres undefined), the ID50 [5] was 0.0671 mg/kg, the Ki [2] was 8 nM and the inhibition [4] was 71%.

For Cc1[nH]cnc1CN1CCN(c2ccc(Cl)cc2)C1=O, the ID50 [1] was “Partially active”, the Ki [2] was 19 nM and the inhibition [4] was 29%.

Cc1cc(C)cc(N2CCN(Cc3nc[nH]c3C)C2=O)c1 was tested, and the ID50 [5] was 0.0034 mg/kg, the Ki [2] was 0.42 nM and the inhibition [4] was 86%.

For CN1C2CCCC1CC(N1CCN(c3cccc(Cl)c3)C1=O)C2 (stereo in doubt; 38) [listing 2 of 2 here], the ID50 [1] was “Partially active” and the inhibition [4] was 21%.

With O=C1N(c2cccc(Br)c2)CCN1C1CN2CCC1CC2 (centres undefined) the ID50 [1] was “Partially active”, the Ki [2] was 3 nM and the inhibition [4] was 77.7%.

In the case of Cc1[nH]cnc1CN1CCN(c2ccccc2Cl)C1=O, the ID50 [1] is reported as “Partially active”, the Ki [2] is reported as 290 nM and the inhibition [4] is reported as 5%.

With Cc1[nH]cnc1CN1CCN(c2cccc(C(F)(F)F)c2)C1=O the ID50 [1] was “Partially active”, the Ki [2] was 9.7 nM and the inhibition [4] was 39%.

For O=C1N(Cc2c[nH]cn2)CCN1c1ccccc1, the ID50 [1] was “Partially active”, the Ki [2] was 4 nM and the inhibition [4] was 56%.

With CC[n+]1c[nH]c(C)c1CN1CCN(c2ccccc2)C1=O the ID50 [1] was “Partially active”, the Ki [2] was 67 nM and the inhibition [4] was 38%.

With Cc1nccn1CC1CCc2c(c3ccccc3n2C)C1=O (centres undefined) the ID50 [5] was 0.00225 mg/kg.

In the case of Cc1[nH]cnc1CN1CCN(c2cccc(C#N)c2)C1=O, the ID50 [5] is reported as 0.0322 mg/kg, the Ki [2] is reported as 2.7 nM and the inhibition [4] is reported as 88%.

Work on Cc1c(CN2CCN(c3ccccc3)C2=O)ncn1C yielded an ID50 [5] of 0.0285 mg/kg, a Ki [2] of 8.5 nM and an inhibition [4] of 77%.

Cc1cccc(N2CCN(Cc3nc[nH]c3C)C2=O)c1 was tested, and the ID50 [5] was 0.0031 mg/kg, the Ki [2] was 0.93 nM and the inhibition [4] was 86%.

For CN1C2CCC1CC(N1CCN(c3ccccc3)C1=O)C2 (centres undefined), the ID50 [1] was “Partially active”, the Ki [2] was 12 nM and the inhibition [4] was 56%.

In the case of O=C1N(c2cccc(C(F)(F)F)c2)CCN1C1CN2CCC1CC2 (centres undefined), the ID50 [1] is reported as “Partially active”, the Ki [2] is reported as 98 nM and the inhibition [4] is reported as 14%.

With COc1cccc(N2CCN(C3CN4CCC3CC4)C2=O)c1 (centres undefined) the ID50 [1] was “Partially active”, the Ki [2] was 6 nM and the Inhibition (Rattus norvegicus) was 37%.

With CN1C2CCC1CC(N1CCN(c3cccc(Cl)c3)C1=O)C2 (stereo in doubt; 34) [listing 1 of 2 here] the ID50 [1] was “Partially active” and the inhibition [4] was 0%.

With Cc1[nH]c[n+](C)c1CN1CCN(c2ccccc2)C1=O the ID50 [1] was “Partially active”, the Ki [2] was 55 nM and the inhibition [4] was 45%.

Cc1cccc(N2CCN(C3CN4CCC3CC4)C2=O)c1 (centres undefined) was tested, and the Ki [2] was 4 nM, the inhibition [4] was 75% and the ID50 [6] was 0.0376 mg/kg.

For O=C1N(c2cccc([N+](=O)[O-])c2)CCN1C1CN2CCC1CC2 (centres undefined), the ID50 [1] was “Partially active”, the Ki [2] was 10 nM and the inhibition [4] was 5%.

With N#Cc1cccc(N2CCN(C3CN4CCC3CC4)C2=O)c1 (centres undefined) the ID50 [1] was “Partially active”, the Ki [2] was 30 nM and the inhibition [4] was 43%.

Cc1[nH]cnc1CN1CCN(c2ccccc2)C1=O was tested, and the ID50 [5] was 0.0039 mg/kg, the Ki [2] was 3.4 nM and the inhibition [4] was 95%.

With CN1C2CCC1CC(N1CCN(c3cccc(Cl)c3)C1=O)C2 (stereo in doubt; 34) [listing 2 of 2 here] the Ki [2] was over 10000 nM.

For CN1C2CCCC1CC(N1CCN(c3cccc(Cl)c3)C1=O)C2 (stereo in doubt; 37) [listing 2 of 2 here], the ID50 [1] was “Partially active” and the inhibition [4] was 15%.

For COc1ccc(Cl)cc1N1CCN(C2CC3CCC(C2)N3C)C1=O (centres undefined), the ID50 [1] was “Partially active”, the Ki [2] was 400 nM and the inhibition [4] was 22%.

Work on CN1C2CCCC1CC(NC(=O)c1nn(C)c3ccccc13)C2 (centres undefined) yielded an ID50 [5] of 0.00088 mg/kg and an inhibition [4] of 95%.

For Cc1[nH]cnc1CN1CCN(c2cccc([N+](=O)[O-])c2)C1=O, the ID50 [5] was 0.054 mg/kg and the inhibition [4] was 95%.
